Here are results for four molecules from publication PMC3204214 (Proteins, 2011).

Data set [1] has as its target melittin (Apis mellifera) (UniProt P01501). The note with it: cited from earlier work.
Data set [2] has as its target T1, Crcen (Chlamydomonas reinhardtii centrin) (Chlamydomonas reinhardtii, UniProt P05434). Kind of data set: Isothermal titration calorimetry of Crcen-MLT interaction. The class given is binding. The following applies: ITC, pH 7.4, 25 °C. Summed up:
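Unlabeled recombinant centrin was expressed in E. coli, purified, and quantified by ε280 = 1,490 M⁻¹ cm⁻¹. The acetylated, amidated test peptide was dialysed against 0.1 N HCl to remove TFA, then against buffer. 120 μM peptide was injected sequentially into 10 μM centrin in 50 mM Hepes, 150 mM NaCl, 4 mM CaCl₂, 4 mM MgCl₂, pH 7.4, 25 °C. Data were fitted to a one-site binding model.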
(In ITC the heat of successive injections is recorded.)

A further data set concerns calmodulin (CaM). The following applies: literature statement; cited from earlier work.
The test system of the next data set is human centrin 2 (Hscen2). The following applies: 30 °C, pH 6.5; compared to Crcen-MLT and CaM-MLT; ref [16]; cited from earlier work.
The target of data set [3] is T1, Crcen (Chlamydomonas reinhardtii centrin). Nature of the data set: X-ray crystal structure of Crcen-MLT complex. The note with it: PDB 3QRX, 2.30 Å, 4 Ca^2+ ions, Crcen-MLT 1:1.5 molar ratio. The class given is binding.
The test system of another data set is human centrin 3. The note with it: compared to Hscen2-MLT (Kd 62.5 nM); ref [16],[25]; cited from earlier work.
Another data set deals with tumor. The following applies: ref [23],[24]; cited from earlier work.
The nature of data set [4]: FT-IR / 2D IR correlation spectroscopy, thermal dependence. The class given is physicochemical. The following applies: ^13C-Crcen-MLT complex.
A further data set concerns CaM (calmodulin). The following applies: cited from earlier work.
The conditions of data set [5]: ref [12]; cited from earlier work.
For data set [6] the following is noted: holo-Crcen; ref [11]; cited from earlier work.
Data set [7] addresses Chlamydomonas reinhardtii centrin (Chlamydomonas reinhardtii) (UniProt P05434). Kind of data set: ITC.

Entries after “also recorded” stand apart in the source; their conditions may differ.

Chlamydomonas reinhardtii centrin (Chlamydomonas reinhardtii), sequence (P05434 whole entry): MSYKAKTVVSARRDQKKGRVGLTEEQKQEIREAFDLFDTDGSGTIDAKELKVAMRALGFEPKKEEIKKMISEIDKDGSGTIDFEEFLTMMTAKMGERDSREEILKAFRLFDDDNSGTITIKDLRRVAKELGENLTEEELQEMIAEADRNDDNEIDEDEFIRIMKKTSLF
Melittin (Ac-…-NH2) (peptide), sequence (P01501 44-69): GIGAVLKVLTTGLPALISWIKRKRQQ
T1 sequence (P05434 2-169): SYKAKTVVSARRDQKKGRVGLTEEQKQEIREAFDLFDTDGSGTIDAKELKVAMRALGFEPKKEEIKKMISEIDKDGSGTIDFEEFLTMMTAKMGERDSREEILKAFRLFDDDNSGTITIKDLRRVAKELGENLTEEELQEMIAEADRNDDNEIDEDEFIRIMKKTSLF
human centrin 2, sequence (P41208 2-172): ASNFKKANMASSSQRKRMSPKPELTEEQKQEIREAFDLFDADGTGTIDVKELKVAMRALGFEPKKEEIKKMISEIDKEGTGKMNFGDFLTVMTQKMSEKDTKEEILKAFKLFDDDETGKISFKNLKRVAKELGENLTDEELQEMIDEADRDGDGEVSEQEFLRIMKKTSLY
melittin (Apis mellifera), sequence (P01501 44-70): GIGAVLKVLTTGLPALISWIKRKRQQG

On to human centrin 2 (from UniProt P41208), for which the Kd in data set [1] was 62.5 nM.
As to `CC[C@H](C)[C@H](NC(=O)CNC(C)=O)C(=O)NCC(=O)N[C@@H](C)C(=O)N[C@H](C(=O)N[C@@H](CC(C)C)C(=O)N[C@@H](CCCCN)C(=O)N[C@H](C(=O)N[C@@H](CC(C)C)C(=O)N[C@H](C(=O)N[C@H](C(=O)NCC(=O)N[C@@H](CC(C)C)C(=O)N1CCC[C@H]1C(=O)N[C@@H](C)C(=O)N[C@@H](CC(C)C)C(=O)N[C@H](C(=O)N[C@@H](CO)C(=O)N[C@@H](Cc1c[nH]c2ccccc12)C(=O)N[C@H](C(=O)N[C@@H](CCCCN)C(=O)N[C@@H](CCCNC(=N)N)C(=O)N[C@@H](CCCCN)C(=O)N[C@@H](CCCNC(=N)N)C(=O)N[C@@H](CCC(N)=O)C(=O)N[C@@H](CCC(N)=O)C(N)=O)[C@@H](C)CC)[C@@H](C)CC)[C@@H](C)O)[C@@H](C)O)C(C)C)C(C)C` [MLT], in [2], the “thermodynamic driving force of complex formation” value is “driven by entropy; also recorded: driven entropically”, the ΔG was -11.1 kcal/mol and the ΔS is listed as 28.0 cal/mol∙K. In addition, the “n (binding stoichiometry)” value in [2] (one-site binding model) came to 1.38 ± 0.01. The ΔHb in data set [2] (exothermic) was -2.73 ± 0.07 kcal/mol. Also, in the data set with calmodulin (CaM), the “inhibition of calmodulin (CaM) activity” value is on record as “potent inhibitor”. Moreover, the “enthalpy change, Hscen2-MLT” value with human centrin 2 (Hscen2) is on record as “much more favorable for binding”. Also, the “binding site in crystal structure” value in [3] was “interacts with the C-terminal domain of Crcen; also recorded: limits its interaction to the C-terminal domain of centrin”. In addition, the “affinity, human centrin 3-MLT, fold higher than Hscen2-MLT” value with human centrin 3 is recorded as 2–3 fold. Besides, in the data set with tumor, the cytotoxicity entry was “cytotoxicity” and the “effect on tumor growth” value is reported as “inhibitory effect on tumor growth”. For the same molecule, the “conformational change of MLT in the complex” value in [4] was “increased helicity”. The “thermodynamic driving force of complex formation, CaM” value in the data set with CaM (calmodulin) (BtCaM, 25 °C, pH 7.0, ref [14]) was “driven by entropy”. Also, on CaM (calmodulin) (holo-CaM-MLT, 1:1 molar ratio, ref [14],[15],[17]), the “dissociation constant (Kd), holo-CaM” value is “low nanomolar range”. The dissociation constant Kd at CaM (calmodulin) (read-out: Kd, apo-CaM, ref [17],[18]) was ~10000 nM.
For the molecule “Crcen: Chlamydomonas reinhardtii centrin (Swiss Protein Database accession number P05434), EF-hand calcium binding protein”, the “shift of amide I’ peak maximum with temperature, unlabeled Crcen” value in data set [5] was 2.5 cm⁻¹. Besides, in [6], the “Tm (transition temperature)” value was 112.1 °C.
As for Melittin (Ac-…-NH2) (peptide), in data set [7], the equilibrium dissociation constant (Kd) turned out to be 7.41 nM, the dH was -2.73 kcal/mol and the stoichiometry N turned out to be 1.38.

A word on the Kd: it is the constant that tells how readily two partners part at equilibrium. The term stoichiometry N denotes a count of units in the complex or per binding partner.
